Tested on: not listed separately
Test: Antiplatelet activity against rat platelet rich plasma assessed as inhibition of ADP-induced platelet aggregation after 2 mins by Born test method
Type: functional
How it was run: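 Rat blood was collected into 3.8% sodium citrate (1:9, v/v). Platelet-rich plasma was obtained by centrifugation at room temperature for 10 min (500–800 rpm). Platelet-poor plasma, made by spinning PRP at room temperature for 15 min (3000 rpm), set zero. Compound was incubated with PRP for 2 min, then aggregation was stimulated with ADP and read on an aggregometer. Results are given as percentage inhibition and IC50.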

In order of falling IC50:
1. COc1ccc(C(=O)Nc2ccccc2F)cc1C(=O)Nc1ccccc1F  860 nM
2. CCOc1cccc(NC(=O)c2ccc(OC)c(C(=O)Nc3cccc(OCC)c3)c2)c1  810 nM
3. COc1ccc(C(=O)Nc2ccccc2)cc1C(=O)Nc1ccccc1  770 nM
4. COc1ccc(C(=O)NCc2cccnc2)cc1C(=O)NCc1cccnc1 [PICOTAMIDE]  760 nM
5. COc1ccc(C(=O)Nc2ccc([N+](=O)[O-])cc2)cc1C(=O)Nc1ccc([N+](=O)[O-])cc1  750 nM
6. COc1ccc(C(=O)Nc2ccc(C(C)=O)cc2)cc1C(=O)Nc1ccc(C(C)=O)cc1  670 nM
7. COc1ccc(C(=O)Nc2ccccc2Br)cc1C(=O)Nc1ccccc1Br  660 nM
8. COc1ccc(C(=O)Nc2ccc(C)cc2)cc1C(=O)Nc1ccc(C)cc1  640 nM
9. COc1ccc(C(=O)Nc2ccc(F)cc2)cc1C(=O)Nc1ccc(F)cc1  600 nM
10. COc1ccc(C(=O)Nc2ccccc2CC#N)cc1C(=O)Nc1ccccc1CC#N  590 nM
11. COc1ccc(C(=O)NCc2ccccc2)cc1C(=O)NCc1ccccc1  580 nM
12. COc1ccc(C(=O)Nc2ccc(Br)cc2)cc1C(=O)Nc1ccc(Br)cc1  510 nM
13. COc1ccc(C(=O)Nc2ccc(I)cc2)cc1C(=O)Nc1ccc(I)cc1  490 nM
14. COc1cccc(NC(=O)c2ccc(OC)c(C(=O)Nc3cccc(OC)c3)c2)c1  490 nM
15. CCCCOc1ccc(NC(=O)c2ccc(OC)c(C(=O)Nc3ccc(OCCCC)cc3)c2)cc1  490 nM
16. COc1ccc(C(=O)Nc2ccccc2I)cc1C(=O)Nc1ccccc1I  300 nM
17. COc1ccc(C(=O)NCCc2ccccc2)cc1C(=O)NCCc1ccccc1  240 nM
18. COc1ccc(C(=O)Nc2ccccc2Cc2ccccc2)cc1C(=O)Nc1ccccc1Cc1ccccc1  20 nM

Tested on: Platelet
Test: Ratio of picotamide IC50 to compound IC50 for rat platelet rich plasma assessed as inhibition of ADP-induced platelet aggregation
Type: functional

In the case of COc1ccc(C(=O)Nc2ccccc2Cc2ccccc2)cc1C(=O)Nc1ccccc1Cc1ccccc1, the “Ratio IC50” value is reported as 10.

From ChEMBL document CHEMBL2157900, “Design, synthesis and in vitro activities on anti-platelet aggregation of 4-methoxybenzene-1,3-isophthalamides” (Bioorg Med Chem Lett, 2012)
